The values below come from ChEMBL document CHEMBL1121813, “Dihydrochalcone sweeteners. A study of the atypical temporal phenomena” (1981).

Common to all, as to format: functional
The species entered for test [1] is Homo sapiens. The test can be described thus: Percentage of judgments reporting an aftertaste at a concentration of 1000 ppm and character thereof. The procedure, abridged:
(§1)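 Trained judges tasted aqueous solutions of the compounds, which had to be ≥95 weight percent pure and to have passed mutagenicity and single oral dose toxicity screening. The value is the percentage of panel judgments reporting an aftertaste. Where given, its character is recorded as sweet, bitter or bitter-sweet.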

The species entered for test [2] is Homo sapiens. As to the kind of experiment: Experimentally determined perceived intensity of compound at a concentration of 1000 ppm (mean value). The procedure, abridged:
(§2)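 Trained human sensory panel of judges tasted aqueous solutions of the compound. Samples had to be ≥95 weight % pure (HPLC, proton titration, Karl Fischer), non-mutagenic in five Salmonella typhimurium strains with and without microsomal activation, and non-toxic in a single-oral-dose mouse test. Perceived intensity (Ip) was read from time–intensity curves at 4- or 6-s intervals and averaged. Outliers at the 95% level were rejected by t-value. Values reported as mean (2Sm).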

The species entered for test [3] is Homo sapiens. The test can be described thus: Number of taste judgments per compound.
For test [4], the species on record is Homo sapiens. The test can be described thus: Sweet character at a concentration of 249 ppm (mean value).
The species entered for test [5] is Homo sapiens. As to the kind of experiment: Intensity calculated on a weight basis relative to an 85500 ppm sucrose solution at a concentration of 249 ppm (mean value). In a few lines: (§3)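 Trained human panel tasted aqueous solutions of purity-checked (≥95 weight percent) compounds cleared for mutagenicity and mouse oral toxicity. Weight-basis intensity I_w = perceived intensity × (85500 ppm sucrose / compound concentration in ppm). The mean is reported with 2S_m limits; data deviating excessively at 95% confidence were rejected by the t-value method.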

The species entered for test [6] is Homo sapiens. The test can be described thus: Sour character at a concentration of 249 ppm (mean value).
For test [7], the species on record is Homo sapiens. As to the kind of experiment: Intensity calculated on a molar basis relative to a 0.25 M sucrose solution at a concentration of 249 ppm (mean value). In a few lines: (§4)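 Trained human judges tasted aqueous solutions of the test compound; compounds were first required to be ≥95 weight percent pure and free of mutagenicity (five Salmonella typhimurium strains, ± microsomal activation) and of single oral dose mouse toxicity. Molar intensity I_m = perceived intensity × (0.25 M sucrose / compound molar concentration). The mean is reported with 2S_m limits; outliers were rejected at 95% confidence by t-value.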

For test [8], the species on record is Homo sapiens. The test can be described thus: Sweet / Bitter character at a concentration of 249 ppm (mean value); 97/3.
The species named for test [9] is Homo sapiens. The test can be described thus: Salty character at a concentration of 249 ppm (mean value).
Test [10] is filed under the species Homo sapiens. The test can be described thus: Bitter character at a concentration of 249 ppm (mean value). In a few lines:
(§5)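 Trained human panel tasted aqueous solutions. Each judge reported whether there was an aftertaste and its character (sweet, bitter or bitter-sweet). The value is the percentage of judgments reporting a bitter aftertaste.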

For test [11], the species on record is Homo sapiens. As to the kind of experiment: Other taste character at a concentration of 249 ppm (mean value). In a few lines: (§6)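 Trained human sensory panel (Swartz method) tasted dilute aqueous solutions of the compounds, which had to be ≥95 weight percent pure and free of mutagenicity and toxicity. Taste character is reported as the mean value with 2S_m limits. Data deviating excessively at the 95% confidence level were rejected by the t-value method.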

The species named for test [12] is Homo sapiens. The test can be described thus: Experimentally determined perceived intensity of compound at a concentration of 249 ppm (mean value). In a few lines:
as §2

For test [13], the species on record is Homo sapiens. The test can be described thus: Percentage of judgments reporting an aftertaste at a concentration of 249 ppm and character thereof. The procedure, abridged:
as §1

The species named for test [14] is Homo sapiens. As to the kind of experiment: Experimentally determined perceived intensity of compound at a concentration of 690 ppm (mean value). The procedure, abridged: as §2
The species entered for test [15] is Homo sapiens. As to the kind of experiment: Sweet / Bitter character at a concentration of 1090 ppm (mean value).
Test [16] is filed under the species Homo sapiens. As to the kind of experiment: Other taste character at a concentration of 1090 ppm (mean value). The procedure, abridged:
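Trained human panel tasted aqueous solutions of each compound. Aftertaste is scored as the percentage of judgments reporting one, with its character coded sweet (s), bitter (b) or bitter-sweet (bs).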

The species named for test [17] is Homo sapiens. The test can be described thus: Intensity calculated on a molar basis relative to a 0.25 M sucrose solution at a concentration of 1090 ppm (mean value). The procedure, abridged:
as §4

The species named for test [18] is Homo sapiens. As to the kind of experiment: Intensity calculated on a weight basis relative to an 85500 ppm sucrose solution at a concentration of 1090 ppm (mean value). The procedure, abridged:
as §3

Test [19] is filed under the species Homo sapiens. As to the kind of experiment: Percentage of judgments reporting an aftertaste at a concentration of 1090 ppm. In a few lines: as §1
Test [20] is filed under the species Homo sapiens. As to the kind of experiment: Bitter character at a concentration of 1090 ppm (mean value). The procedure, abridged:
as §5

The species entered for test [21] is Homo sapiens. The test can be described thus: Experimentally determined perceived intensity of compound at a concentration of 1090 ppm (mean value). In a few lines: as §2
The species named for test [22] is Homo sapiens. As to the kind of experiment: Sour character at a concentration of 1090 ppm (mean value).
Test [23] is filed under the species Homo sapiens. As to the kind of experiment: Sweet character at a concentration of 1090 ppm (mean value).
The species named for test [24] is Homo sapiens. As to the kind of experiment: Salty character at a concentration of 1090 ppm (mean value).
For test [25], the species on record is Homo sapiens. The test can be described thus: Intensity calculated on a molar basis relative to a 0.25 M sucrose solution at a concentration of 720 ppm (mean value). The procedure, abridged:
as §4

The species entered for test [26] is Homo sapiens. As to the kind of experiment: Sweet character at a concentration of 720 ppm (mean value).
The species named for test [27] is Homo sapiens. The test can be described thus: Salty character at a concentration of 720 ppm (mean value).
The species entered for test [28] is Homo sapiens. As to the kind of experiment: Experimentally determined perceived intensity of compound at a concentration of 720 ppm (mean value). The procedure, abridged: as §2
Test [29] is filed under the species Homo sapiens. The test can be described thus: Sweet / Bitter character at a concentration of 720 ppm (mean value); 50/50.
For test [30], the species on record is Homo sapiens. The test can be described thus: Other taste character at a concentration of 720 ppm (mean value). In a few lines: as §6
The species entered for test [31] is Homo sapiens. As to the kind of experiment: Bitter character at a concentration of 720 ppm (mean value). In a few lines:
as §5

Test [32] is filed under the species Homo sapiens. The test can be described thus: Percentage of judgments reporting an aftertaste at a concentration of 720 ppm and character thereof.
Test [33] is filed under the species Homo sapiens. As to the kind of experiment: Intensity calculated on a weight basis relative to an 85500 ppm sucrose solution at a concentration of 720 ppm (mean value). In a few lines: as §3
For test [34], the species on record is Homo sapiens. The test can be described thus: Sour character at a concentration of 720 ppm (mean value).
Test [35] is filed under the species Homo sapiens. As to the kind of experiment: Sour character at a concentration of 252 ppm (mean value). In a few lines:
as §6

The species named for test [36] is Homo sapiens. As to the kind of experiment: Intensity calculated on a molar basis relative to a 0.25 M sucrose solution at a concentration of 252 ppm (mean value). In a few lines:
as §4

The species named for test [37] is Homo sapiens. As to the kind of experiment: Sweet character at a concentration of 252 ppm (mean value). The procedure, abridged:
as §6

For test [38], the species on record is Homo sapiens. The test can be described thus: Bitter character at a concentration of 252 ppm (mean value). The procedure, abridged: as §5
The species named for test [39] is Homo sapiens. The test can be described thus: Sweet / Bitter character at a concentration of 252 ppm (mean value); 6/94.
For test [40], the species on record is Homo sapiens. The test can be described thus: Experimentally determined perceived intensity of compound at a concentration of 252 ppm (mean value). The procedure, abridged:
as §2

The species entered for test [41] is Homo sapiens. As to the kind of experiment: Percentage of judgments reporting an aftertaste at a concentration of 252 ppm and character thereof. The procedure, abridged:
as §1

Test [42] is filed under the species Homo sapiens. As to the kind of experiment: Intensity calculated on a weight basis relative to an 85500 ppm sucrose solution at a concentration of 252 ppm (mean value). The procedure, abridged: as §3
Test [43] is filed under the species Homo sapiens. As to the kind of experiment: Other taste character at a concentration of 252 ppm (mean value). In a few lines: as §6
Test [44] is filed under the species Homo sapiens. As to the kind of experiment: Salty character at a concentration of 252 ppm (mean value). The procedure, abridged: as §6
The species entered for test [45] is Homo sapiens. The test can be described thus: Experimentally determined perceived intensity of compound at a concentration of 2000 ppm (mean value). The procedure, abridged:
as §2

As for `COc1ccc(CNC(=O)c2c(O)cc(O)cc2O)cc1O`, the Judgments came to 0 in the test listed under Homo sapiens [1] and 1 in the test filed under Homo sapiens [3]. Besides, the IP in the test listed under Homo sapiens [2] is on record as 0.

As for `COc1ccc(CCC(=O)c2c(O)cc(OCC(=O)CC(=O)[O-])cc2O)cc1O.[Na+]`, the Taste character in the test filed under Homo sapiens [4] was determined as 85; in the test listed under Homo sapiens [6] it was 0; in the test listed under Homo sapiens [8], 97; in the test listed under Homo sapiens [9] it was 0; in the test filed under Homo sapiens [10], 3; in the test listed under Homo sapiens [11] it was 12. For the same compound, the IW in the test filed under Homo sapiens [5] was 310. In addition, the IM in the test listed under Homo sapiens [7] is on record as 380. In addition, the IP in the test filed under Homo sapiens [12] was determined as 0.89. Moreover, the Judgments in the test filed under Homo sapiens [13] was found to be 100; in the test listed under Homo sapiens [3] it was 24.

In the case of `COc1ccc(/C=C/C(=O)c2c(O)cc(OCC(=O)[O-])cc2O)cc1O.[Na+]`, the IP in the test listed under Homo sapiens [14] worked out at 0. Also, the Judgments in the test filed under Homo sapiens [3] came to 1.

Take `COc1ccc(C2CC(=O)c3c(O)cc(OCCCS(=O)(=O)[O-])cc3O2)cc1O.[K+]` (stereo unspecified): the Taste character is reported as 75 in the test listed under Homo sapiens [15]; 0 in the test listed under Homo sapiens [16]; 25 in the test listed under Homo sapiens [20]; 0 in the test listed under Homo sapiens [22]; 75 in the test listed under Homo sapiens [23]; 0 in the test listed under Homo sapiens [24]. Further, the IM in the test filed under Homo sapiens [17] is reported as 50. Moreover, the IW in the test listed under Homo sapiens [18] is listed as 40. Further, the Judgments in the test listed under Homo sapiens [19] is on record as 0; in the test filed under Homo sapiens [3], 1. The compound further registered an IP in the test filed under Homo sapiens [21] of 0.5.

`COc1ccc(CCC(=O)c2c(O)cc(OCCCN)cc2O)cc1O`: in the test filed under Homo sapiens [25], the IM is on record as 190. The Taste character in the test filed under Homo sapiens [26] is 50; in the test filed under Homo sapiens [27], 0; in the test listed under Homo sapiens [29], 50; in the test listed under Homo sapiens [30], 0; in the test filed under Homo sapiens [31] it was 50; in the test filed under Homo sapiens [34], 0. For the same compound, in the test filed under Homo sapiens [28], the IP is reported as 1.5. Also, the figures for the Judgments in the test listed under Homo sapiens [32] and in the test filed under Homo sapiens [3] were 100 and 1, respectively. Besides, the IW in the test filed under Homo sapiens [33] is listed as 180.

As to `COc1ccc(CCC(=O)c2c(O)cc(OCC(=O)[O-])cc2O)cc1N.[Na+]`, the Taste character in the test filed under Homo sapiens [35] is on record as 0; in the test filed under Homo sapiens [37], 5; in the test listed under Homo sapiens [38], 79; in the test filed under Homo sapiens [39], 6; in the test listed under Homo sapiens [43], 15; in the test listed under Homo sapiens [44], 1. For the same compound, in the test listed under Homo sapiens [36], the IM is listed as 230. The compound also had an IP in the test listed under Homo sapiens [40] of 0.08. The Judgments in the test listed under Homo sapiens [41] was determined as 58; in the test filed under Homo sapiens [3], 12. In the test filed under Homo sapiens [42], the IW was 200.

For `COc1ccc(/C=C/C(=O)c2ccc(OCC(=O)[O-])cc2O)cc1O.[Na+]`, the IP in the test filed under Homo sapiens [45] turned out to be 0. Further, in the test listed under Homo sapiens [3], the Judgments is 1.
